APJ antagonist = APJ receptor antagonism. CHO-K1 APJ beta-arrestin complementation, luminescence. hit rate 0.32% among 330,000. inhibition, % at 20 µM;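 active = inhibition above about 40% at 20 µM, limit read from the data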;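 note: cells challenged with 10 nM apelin-13 agonist together with compound; plate controls were apelin-13 plus DMSO wells for no effect and DMSO wells lacking apelin-13 for full effect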
B2AR ag = activates human beta-2 adrenergic receptor causing internalization; hit rate 0.43% among 340,000; response, % (test concentration not listed); P07550; Am2.2-beta2AR cells, FAP receptor internalization, flow cytometry; AID 504454;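 active = response above a set limit, near 3 SD of response in nonfluorescent compounds, cut at about 42% in these data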
CCR6 antag = CCR6 (human) receptor antagonism; hit rate 0.49% among 340,000; inhibition, % at 20 µM; CHO-K1 CCR6 PathHunter beta-arrestin, luminescence, CCL20-stimulated; P51684;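 active = compounds whose inhibition of the agonist-driven luminescence signal at 20 µM reaches about 50%, limit read from the data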;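 note: cells stimulated with CCL20 at 14 nM final; plate controls were DMSO with CCL20 for no effect and DMSO without agonist for full effect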
Target sequence (P51684 whole entry, looked up): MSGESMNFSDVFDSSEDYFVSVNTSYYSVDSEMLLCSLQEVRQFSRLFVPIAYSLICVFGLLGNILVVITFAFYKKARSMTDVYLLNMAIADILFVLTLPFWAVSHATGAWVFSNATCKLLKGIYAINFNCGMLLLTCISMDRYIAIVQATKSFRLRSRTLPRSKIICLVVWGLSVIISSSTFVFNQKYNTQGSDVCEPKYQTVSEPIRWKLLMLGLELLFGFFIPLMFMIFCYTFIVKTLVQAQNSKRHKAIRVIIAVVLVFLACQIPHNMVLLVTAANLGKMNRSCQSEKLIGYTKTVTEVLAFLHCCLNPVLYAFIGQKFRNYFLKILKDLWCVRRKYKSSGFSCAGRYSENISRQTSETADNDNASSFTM
CXCR6 block = blocks human CXCR6 beta-arrestin recruitment; inhibition, % at 20 µM; O00574; hit rate 0.36% among 360,000; CHO-K1 PathHunter CXCR6 beta-arrestin, luminescence; in the data active = inhibition above about 34%, passing the limit was not always enough;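 note: antagonist mode with CXCL16 agonist at 10 nM final; 0% = 10 nM CXCL16 with DMSO and 100% = unstimulated wells without agonist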
Target sequence (O00574 whole entry, looked up): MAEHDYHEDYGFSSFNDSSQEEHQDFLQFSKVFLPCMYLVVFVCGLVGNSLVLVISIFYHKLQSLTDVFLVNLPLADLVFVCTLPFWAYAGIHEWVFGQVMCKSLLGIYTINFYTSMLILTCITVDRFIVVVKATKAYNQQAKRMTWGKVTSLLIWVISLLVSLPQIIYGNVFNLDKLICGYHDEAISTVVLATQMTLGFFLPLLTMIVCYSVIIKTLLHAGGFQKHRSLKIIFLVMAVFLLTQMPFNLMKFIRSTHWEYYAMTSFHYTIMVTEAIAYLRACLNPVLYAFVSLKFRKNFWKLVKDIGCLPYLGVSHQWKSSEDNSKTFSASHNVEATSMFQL
EBI2 antag = blocks human EBI2 receptor beta-arrestin signaling; EBI2 beta-arrestin recruitment, luminescence, 7a,25-OHC stimulated; inhibition, % at 5 µM; hit rate 0.81% among 360,000; AID 651636; in the data active = inhibition above about 38%;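 note: enzyme fragment complementation signal reports receptor beta-arrestin coupling in cells; 0% = agonist plus DMSO wells and 100% = wells without agonist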
APJ ag = agonists of human APJ apelin receptor. P35414. CHO-K1 APJ PathHunter beta-arrestin, luminescence; 0% DMSO wells, 100% apelin. activation, % at 20 µM. hit rate 0.11% among 330,000;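 active = activation more than six SD over the plate average, tested at 20 µM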;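 note: 0% = DMSO alone and 100% = apelin-13 at 10 nM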
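Test system: CHO-K1 APJ beta-arrestin complementation cell line | Compound: Single test compound dose, 20 µM final, 1% DMSO | Incubation: Compound 90 min 25 °C, reagent 1 h | Measured by: beta-gal luminescence | Read-out basis: APJ–arrestin association signal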
B2AR ag CP1 = activates human beta-2 adrenergic receptor. Am2.2-beta2AR cells, FAP surface receptor, flow cytometry; hits give low values. shares compounds with B2AR ag. percent response (surface receptor), % at 10 µM. hit rate 25% among 1,100. AID 540358;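 active = surface receptor percent response at or below 58%, roughly 3 SD from nonfluorescent compounds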
FAP fluor counter = fluorescence artifact in beta-2AR agonist FAP counterscreen. shares compounds with B2AR ag. calls only at 10 µM. Am2.2 cells, FAP fluorogen flow cytometry; hits give low values. 1,100 tested, under 10 active;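 active = percent response below a set limit in fluorescence channel 1 and below 50% in channel 8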
Numbers without * were called inactive; i = inactive; . = no result shown. In the library only some 1.8% were active in any assay of this set; here they are far more common.

SMILES | APJ antagonist | B2AR ag | CCR6 antag | CXCR6 block | EBI2 antag | APJ ag | B2AR ag CP1 | FAP fluor counter
Cc1ccc(OCC(=O)Nc2ccc(-c3nc4ncccc4o3)cc2)c(C)c1 | 2.5 | 116.4* | 13.7 | 1.3 | 1.0 | -3.7 | 16.2* | i
CCOC(=O)N1CCN(S(=O)(=O)/C=C/c2ccccc2)CC1 | -9.1 | -3.7 | -23.6 | 3.6 | -2.1 | -2.8 | . | .
CC1CC(C)CN(S(=O)(=O)c2ccc(C(=O)NCCCn3ccnc3)cc2)C1 (centres undefined) | 15.8 | 55.2* | 0.1 | -5.9 | 0.6 | -3.1 | 105.6 | i
CN(C(=O)CN1C(=O)C2C3CC(C(Br)C3Br)C2C1=O)C1CCCCC1 (centres undefined) | 7.9 | 2.1 | 6.1 | -14.8 | -19.6 | -3.4 | . | .
CCCS(=O)(=O)c1nc(S(=O)(=O)c2ccc(C)cc2)c(N2CCN(CCO)CC2)s1 | 8.9 | -1.3 | -3.1 | 4.7 | -1.1 | -0.8 | . | .
CCOC(=O)[C@]12CCCC=C1N(Cc1cccc3ccccc13)C(=O)[C@H](CC(=O)N1CCCCC1)C2 | . | . | . | 16.7 | 9.3 | . | . | .
CCc1ccc(CN2CCC(Oc3ccc(C(=O)N4CCCC4)cc3)CC2)cc1 | 2.9 | 82.0* | 14.5 | -14.0 | 6.6 | 9.6 | 9.0* | i
Cc1ccc(S(=O)(=O)N2CCCC2C(=O)NCCc2nc3ccccc3[nH]2)cc1 (centres undefined) | 3.0 | 49.8* | -17.9 | 6.7 | 1.7 | 1.2 | 117.5 | i
CNc1ccc([N+](=O)[O-])cc1-c1nc2ccccc2[nH]c1=O | 8.0 | 61.5* | 9.6 | 1.0 | 3.7 | -3.8 | 91.3 | i
CCOC(=O)Cn1nnnc1CN(Cc1ccccc1)Cc1cc2cc(CC)ccc2[nH]c1=O | -10.4 | 100.2* | 7.4 | 0.8 | 0.8 | 3.2 | 62.5 | i
NC(=S)N=Nc1c(O)n(Cc2ccc(F)cc2)c2ccccc12 | 16.2 | -2.7 | 47.2 | 34.2 | 3.0 | -1.8 | 101.8 | i
C=CCN1C(=O)C(CC(=O)NCC)SC1=Nc1ccccc1CC (centres undefined) | 8.6 | 2.4 | 7.4 | 6.0 | 3.4 | -3.9 | . | .
N#Cc1cc([N+](=O)[O-])c(-n2nnc3ccccc32)c([N+](=O)[O-])c1 | 23.5 | 55.4* | . | 74.2* | -4.1 | 4.2 | 103.5 | i
COc1ccc([C@H]2CC(=O)C=C(c3cc(C=O)ccc3OC)C2)cc1 | -4.3 | -14.8 | -0.5 | 7.2 | 9.3 | -4.4 | . | .
CCOCc1nc2nc(Cl)c(Cl)nc2[nH]1 | . | . | . | -7.8 | -12.8 | . | . | .
CC(C)CCNC(=O)NC(=O)CSc1ncccn1 | 18.5 | -3.5 | -4.9 | 0.6 | 0.2 | -2.0 | . | .
CSCCC(C(=O)Nc1c(C)cccc1C)n1c(COc2ccc(C)cc2)nc2ccccc21 (centres undefined) | . | . | . | . | 10.8 | . | . | .
CSc1ccc(CN2CCC(Oc3ccc(C(=O)N4CCCC4)cc3)CC2)cc1 | -30.2 | 51.1* | 7.6 | 5.8 | -3.9 | -0.4 | 70.3 | i
CC(Oc1ccc(Cl)cc1Cl)c1nc(-c2ccc(NC(=O)c3ccccn3)cc2)no1 (centres undefined) | 6.1 | 82.3* | 4.2 | -1.7 | 16.0 | -1.3 | 9.7* | i
O=C(COc1ccc(S(=O)(=O)N2CCOCC2)cc1)Nc1ccccc1Cl | 12.7 | 0.7 | 25.1 | 0.7 | 7.0 | -0.3 | 116.9 | i
O=C(Oc1c(CN2CCOCC2)cc(Cl)c2cccnc12)c1ccccc1Cl | 10.8 | 3.8 | 41.9 | 27.7 | 53.0* | -1.9 | 112.6 | i
O=C(c1cccs1)N1C[C@H](n2cc(C3CC3)nn2)[C@@H](O)C[C@@H]1c1ccc(Cl)cc1 | . | . | . | 5.5 | 2.2 | . | . | .
Cc1nc([N+](=O)[O-])c(Br)n1Cc1ccc(Cl)c(Cl)c1 | . | 57.6* | 7.7 | 5.7 | 50.2* | . | 95.6 | i
CC1(C)Cc2c(c(N3CCOCC3)nc3sc4c(NCCN)ncnc4c23)CO1 | . | 105.3* | 9.5 | -5.1 | -6.2 | . | 10.5* | i
O=[N+]([O-])c1ccc(O)c(-c2cc(C(F)(F)F)nc(-c3ccccc3)n2)c1 | 33.9 | 47.7* | 18.3 | 15.4 | 10.3 | 0.4 | 81.4 | i
SMILES | APJ antagonist | B2AR ag | CCR6 antag | CXCR6 block | EBI2 antag | APJ ag | B2AR ag CP1 | FAP fluor counter
O=C(c1cc2cc(Cl)ccc2[nH]1)N1CCCCC1 | 16.6 | 2.8 | 13.2 | -5.3 | 27.3 | -1.8 | . | .
O=C(CCn1c(=O)[nH]c2ccsc2c1=O)NCc1ccc(F)cc1 | -3.8 | -6.7 | -4.5 | -3.2 | -12.3 | -2.0 | 94.7 | i
O=C(N[C@@H](Cc1ccccc1)C(=O)OCc1ccccc1)c1nc[nH]c1C(=O)NCc1ccccc1 | -21.5 | 62.9* | -2.4 | -0.1 | -6.3 | -3.3 | 105.6 | i
C#CCOCCOCCOCCNc1nc(N2CCN(C(=O)CCCCCCCCCCNC(=O)[C@H](CCCCN)n3cc(CCO)nn3)CC2)nc(N2CCN(C(=O)CCCCCCCCCCNC(=O)[C@H](CCCN=C(N)N)n3cc(C[C@@H](C)CC)nn3)CC2)n1 | 25.6 | 19.5 | -28.8 | 26.0 | -3.0 | -1.5 | . | .
Cc1noc(C)c1C(=O)Nc1cccc(S(=O)(=O)N2CCOCC2)c1 | 8.3 | -0.5 | -4.2 | -10.9 | 2.4 | 1.2 | . | .
COc1cc(Br)cc(/C=C/c2ccc3cccc(O)c3n2)c1O | -6.3 | 13.6 | 20.8 | 10.9 | -11.5 | -2.6 | . | .
O=C(c1ccco1)N1CCCC(c2nc3c(nnn3Cc3ccccc3)c(=O)[nH]2)C1 (centres undefined) | -6.5 | 7.5 | 3.3 | -4.0 | -5.7 | -0.2 | . | .
CC1(C)Cc2c(c(N3CCCC3)nc3sc4c(N5CCN(CCO)CC5)ncnc4c23)CO1 | -5.8 | 71.1* | 6.9 | 2.6 | 24.5 | -2.9 | 46.4* | i
CCc1ccc(CN2CCC(Oc3ccc(C(=O)N4CCCCC4)cc3)CC2)cc1 | 6.3 | 67.4* | 19.4 | 5.1 | 0.0 | -5.9 | 40.0* | i
O=C(Cc1ccccc1)NC1(Cc2ccc(O)cc2)CCCCC1 | 17.1 | 56.6* | 20.4 | 6.0 | 7.6 | -0.9 | 47.3* | i
COc1ccc(C(=O)N2CCC(O)(c3ccc(F)cc3)CC2)cc1OC | 1.9 | -8.1 | 14.6 | -5.3 | 19.7 | 1.1 | . | .
Cc1cc(S(=O)(=O)N(Cc2cccs2)Cc2ccccc2F)ccc1-n1cnnn1 | -0.3 | 2.2 | 18.7 | 2.7 | 30.7 | -1.0 | . | .
N#C/C(=N\O)c1nc2ccccc2[nH]1 | 6.9 | -3.3 | -1.3 | 11.7 | 1.0 | -1.4 | . | .
CCOC(=O)C1=NN(C(=O)c2ccc(OC)cc2)C(O)(c2ccc(Cl)cc2)C1 (centres undefined) | -18.5 | 25.7 | 42.4 | 23.8 | -2.7 | -7.2 | . | .
CC(C)CC1Nc2ncnc(N3CCN(c4ccccc4)CC3)c2N(Cc2ccccc2)C1=O (centres undefined) | -4.6 | 5.3 | 10.1 | 15.5 | 1.1 | 1.2 | . | .
CCn1c(=N)n(CC(=O)c2ccc(Br)s2)c2ccccc21 | 15.8 | -3.7 | 23.2 | 15.4 | -4.4 | -4.2 | . | .

Screening results: PubChem, several laboratories
